Positions count from the first letter of the chain named. Active and inactive are the calls of the source. The calls are words filed in the database; no cut-off is given here.
Experiments:
[1] = test system: T1, Neuromedin-K receptor (Homo sapiens), P29371 [Y247F]; experiment: Noncompetitive inhibition at human NK3 Y247F5.38 mutant expressed in HEK293 cells assessed as decrease in [MePhe7]NKB-induced [3H]IP accumulation after 20 mins; type: cell-based
T1 sequence (whole entry): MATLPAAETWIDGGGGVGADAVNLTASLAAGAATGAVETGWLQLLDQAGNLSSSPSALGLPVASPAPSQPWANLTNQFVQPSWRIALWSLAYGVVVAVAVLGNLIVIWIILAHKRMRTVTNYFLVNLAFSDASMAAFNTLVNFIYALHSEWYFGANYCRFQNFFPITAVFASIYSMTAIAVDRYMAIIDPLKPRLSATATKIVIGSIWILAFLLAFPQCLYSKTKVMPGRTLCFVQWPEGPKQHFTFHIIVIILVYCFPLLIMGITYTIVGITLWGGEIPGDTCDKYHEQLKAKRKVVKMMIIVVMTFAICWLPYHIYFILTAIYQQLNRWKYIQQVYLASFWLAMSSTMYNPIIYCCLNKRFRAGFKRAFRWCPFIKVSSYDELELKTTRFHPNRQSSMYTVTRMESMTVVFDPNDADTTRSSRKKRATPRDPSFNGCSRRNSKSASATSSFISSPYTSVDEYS
Summary of the method: (§1)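 HEK293 cells transiently expressing human NK3 WT or mutant, labeled with myo-[³H]inositol in LiCl buffer. Antagonist preincubated 20 min at 37 °C, then [MePhe⁷]NKB (0.01 nM–1 μM) added for 45 min at 37 °C. [³H]IP read by SPA beads. Schild analysis of EC50 shift and Emax depression across increasing antagonist concentrations gives pA2, slope and mode of antagonism.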

[2] = target: Neuromedin-K receptor (Homo sapiens, UniProt P29371, Y247W); experiment: Displacement of radioligand [3H]osanetant at human NK3 Y247W mutant expressed in HEK293 cells; type: cell-based
Neuromedin-K receptor (Homo sapiens, UniProt P29371, Y247W), sequence (P29371 whole entry Y247W): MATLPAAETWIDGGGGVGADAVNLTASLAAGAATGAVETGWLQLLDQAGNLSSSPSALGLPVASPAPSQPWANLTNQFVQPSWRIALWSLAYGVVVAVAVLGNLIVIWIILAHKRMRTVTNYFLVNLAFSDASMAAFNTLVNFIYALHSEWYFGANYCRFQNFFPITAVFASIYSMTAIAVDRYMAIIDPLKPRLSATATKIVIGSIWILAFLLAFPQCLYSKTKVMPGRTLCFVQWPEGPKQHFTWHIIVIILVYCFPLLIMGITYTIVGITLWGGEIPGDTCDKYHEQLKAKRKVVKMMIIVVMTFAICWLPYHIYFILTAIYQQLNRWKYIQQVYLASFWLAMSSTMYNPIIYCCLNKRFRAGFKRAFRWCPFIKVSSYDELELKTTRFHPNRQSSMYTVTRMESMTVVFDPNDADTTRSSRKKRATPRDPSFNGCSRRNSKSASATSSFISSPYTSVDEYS

[3] = target: Neuromedin-K receptor (Homo sapiens, UniProt P29371, Y247F); experiment: Displacement of radioligand [3H]osanetant at human NK3 Y247F mutant expressed in HEK293 cells; type: cell-based
[4] = test system: Gerbillinae; experiment: Inhibition of foot tapping response in po dosed gerbil; type: functional
[5] = target: Neuromedin-K receptor (Homo sapiens, UniProt P29371, H316F); experiment: Displacement of radioligand [3H]osanetant at human NK3 H316F mutant expressed in HEK293 cells; type: cell-based
Neuromedin-K receptor (Homo sapiens, UniProt P29371, H316F), sequence (P29371 whole entry H316F): as the sequence (P29371 whole entry Y247W) above, with W247Y, H316F counted along it

[6] = target: Substance-P receptor (Homo sapiens, UniProt P25103, F264Y); experiment: Displacement of radioligand [3H]SP from human NK1 F264Y6.51 mutant expressed in HEK293 cells; type: cell-based
Substance-P receptor, sequence (P25103 whole entry F264Y): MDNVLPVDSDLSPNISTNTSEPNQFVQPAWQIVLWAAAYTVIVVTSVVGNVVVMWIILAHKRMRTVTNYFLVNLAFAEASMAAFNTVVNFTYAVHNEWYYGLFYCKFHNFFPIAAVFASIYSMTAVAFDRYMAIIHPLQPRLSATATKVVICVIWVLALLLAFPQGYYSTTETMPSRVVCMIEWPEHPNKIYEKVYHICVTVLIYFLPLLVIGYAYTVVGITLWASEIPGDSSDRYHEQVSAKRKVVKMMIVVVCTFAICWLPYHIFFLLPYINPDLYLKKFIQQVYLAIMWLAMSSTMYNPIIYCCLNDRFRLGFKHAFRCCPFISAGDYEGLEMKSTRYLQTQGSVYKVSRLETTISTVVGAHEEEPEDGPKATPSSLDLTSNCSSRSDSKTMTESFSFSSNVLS
Summary of the method: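 Membranes from transiently transfected HEK293 cells, 2.5 μg protein/well, in 50 mM HEPES pH 7.4 with 3 mM MnCl2, phosphoramidon, leupeptin and 0.04% BSA. 10 competitor concentrations (0.0003–10 μM), 90 min at rt. Nonspecific binding with 10 μM NK1 antagonist. Filtration, then scintillation counting. Ki by Cheng–Prusoff. Three experiments, each in duplicate.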

[7] = test system: HEK293; experiment: Selectivity ratio of Ki for human NK3 H316W mutant expressed in HEK293 cells to Ki for wild type human NK3 receptor expressed in HEK293 cells; type: cell-based
[8] = test system: T2, Neuromedin-K receptor (Homo sapiens), P29371 [Y315F]; experiment: Noncompetitive inhibition at human NK3 Y315F6.51 mutant expressed in HEK293 cells assessed as decrease in [MePhe7]NKB-induced [3H]IP accumulation after 20 mins; type: cell-based; summary of the method: as §1
T2 sequence (whole entry): T1 sequence (whole entry) with F247Y, Y315F

[9] = target: T3, Neuromedin-K receptor (Homo sapiens, UniProt P29371); experiment: Binding affinity to wild type human NK3 receptor
T3 sequence (P29371 whole entry): T1 sequence (whole entry) with F247Y

Cc1cc(F)ccc1-c1cc(N2CC[C@H](O)[C@H]2CO)ncc1N(C)C(=O)C(C)(C)c1cc(C(F)(F)F)cc(C(F)(F)F)c1
inhibition [1]: Active
Ki [2]: 3.4 nM
Ki [3]: 3.9 nM
ED50 [4]: 0.4 mg/kg
Ki [5]: 12.5 nM
Ki [6]: 1.1 nM
Ratio Ki [7]: 693
inhibition [8]: Active
Ki [9]: 2.9 nM

— ChEMBL document CHEMBL2203099, “Identification of a crucial amino acid in the helix position 6.51 of human tachykinin neurokinin 1 and 3 receptors contributing to the insurmountable mode of antagonism by dual NK₁/NK₃ antagonists” (J Med Chem, 2012)
